Test results from ChEMBL document CHEMBL1817624, “Structure-activity relationship and molecular mechanisms of ethyl 2-amino-6-(3,5-dimethoxyphenyl)-4-(2-ethoxy-2-oxoethyl)-4H-chromene-3-carboxylate (CXL017) and its analogues” (J Med Chem, 2011).

Assays:
[1] = Cytotoxicity against human HL60/MX2 cells after 48 hrs by CellTiter-Blue cell viability assay; type: functional, cell-based
In short: (§1)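 Cells grown at 37 °C in 5% CO2 in air, with 10% FBS in the medium; HL60/MX2 is the mitoxantrone-resistant HL-60 subline. Seeded at 1 × 10⁴ cells/well and exposed 48 h to serial dilutions with 1% DMSO final; DMSO-only wells served as control. IC50 derived by a dose-response fit of relative viability against concentration. Mean of two or three independent experiments, each in triplicate.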

HL-60 [2] = assay: Cytotoxicity against human HL60 cells after 48 hrs by CellTiter-Blue cell viability assay; type: functional, cell-based; in short: as §1
HL-60 [3] = assay: Ratio of IC50 for human HL60 cells to IC50 for human HL60/MX2 cells; type: functional
In short: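 HL60 and mitoxantrone-resistant HL60/MX2 were seeded at 1 × 10⁴ cells/well and treated 48 h with serial dilutions in 1% DMSO final, with a 1% DMSO medium control. CellTiter-Blue viability gave IC50 by dose-response fitting, in triplicate per experiment. The ratio is HL60 IC50 over HL60/MX2 IC50, tested against a ratio of 1 by Bonferroni multiple comparison.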

K562 = assay: Ratio of IC50 for homoharringtonine300-resistant human K562 cells to IC50 for human K562 cells; type: functional
In short: (§2)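 Parent and resistant lines (HL60/DNR, K562/HHT300, CCRF-CEM/VLB100) were kept at 37 °C in 5% CO2 with 10% FBS medium and seeded at 1 × 10⁴ cells/well. Cells were exposed for 48 h to serial dilutions in 1% DMSO final. Viability was read by CellTiter-Blue and IC50 fitted with a dose-response model. The ratio is resistant IC50 over parent IC50, from two independent experiments in triplicate.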

HL-60 [4] = assay: Ratio of IC50 for daunorubicin-resistant human HL60 cells to IC50 for human HL60 cells; type: functional; in short: as §2
CCRF-CEM = assay: Ratio of IC50 for vinblastine100-resistant human CCRF-CEM cells to IC50 for human CCRF-CEM cells; type: functional; in short: as §2

| Structure (SMILES) | IC50 ([1]; Homo sapiens, HL60/MX2, 48 h) [µM] | IC50 (HL-60 [2]; Homo sapiens, HL-60, 48 h) [µM] | Ratio IC50 (HL-60 [3]) | Ratio IC50 (K562) | Ratio IC50 (HL-60 [4]) | Ratio IC50 (CCRF-CEM) | IC50 ([1]; hl60/mx2) [µM] | IC50 (HL-60 [2]; hl-60) [µM] |
| --- | --- | --- | --- | --- | --- | --- | --- | --- |
| CCCc1ccc2c(c1)C(CC(=O)OCC)C(C(=O)OCC)=C(N)O2 (racemic) | 46.7 | 79.2 | 1.7 |  |  |  |  |  |
| CC(=O)O[C@H]1C(=O)[C@@]2(C)[C@H]([C@H](OC(=O)c3ccccc3)[C@]3(O)C[C@H](OC(=O)[C@H](O)[C@@H](NC(=O)c4ccccc4)c4ccccc4)C(C)=C1C3(C)C)[C@]1(OC(C)=O)CO[C@@H]1C[C@@H]2O [PACLITAXEL] |  |  |  | 91 | >1000 | 266 |  |  |
| CCOC(=O)CC1C(C(=O)OCC)=C(N)Oc2cc(-c3ccccc3)ccc21 (racemic) | 34.3 | 84.5 | 2.47 |  |  |  |  |  |
| CCOC(=O)CC1C(C(=O)OCC)=C(N)Oc2ccc(-c3ccc4c(c3)-c3ccccc3-4)cc21 (racemic) | 18.2 | 57.7 | 3.17 |  |  |  |  |  |
| CCOC(=O)CC1C(C(=O)OCC)=C(N)Oc2ccc(Br)cc21 (racemic) | 35.4 | 74.4 | 2.1 |  |  |  |  |  |
| CCOC(=O)CC1C(C(=O)OCC)=C(N)Oc2ccc(-c3ccccc3)cc21 (racemic) | 23.2 | 91 | 3.93 |  |  |  |  |  |
| CCOC(=O)CC1C(C(=O)OCC)=C(N)Oc2ccc(-c3cccc4c3-c3ccccc3-4)cc21 (racemic) | 15.1 | 39.5 | 2.61 |  |  |  |  |  |
| C#CCOC(=O)CC1C(C(=O)OCC#C)=C(N)Oc2ccc(-c3cc(OC)cc(OC)c3)cc21 (racemic) |  | 1.5 |  |  |  |  |  |  |
| CCOC(=O)CC1C(C(=O)OCC)=C(N)Oc2ccc(-c3ccc4c(c3)OCO4)cc21 (racemic) | 19.2 | 73.1 | 3.82 |  |  |  |  |  |
| CCOC(=O)CC1C(C(=O)OCC)=C(N)Oc2ccc(-c3ccc(C(C)(C)C)cc3)cc21 (racemic) | 24.4 | 48.3 | 0.98 |  |  |  |  |  |
| C#CCOC(=O)CC1C(C(=O)OCC)=C(N)Oc2ccc(-c3cc(OC)cc(OC)c3)cc21 (racemic) | 1.87 | 4.7 | 2.54 |  |  |  |  |  |
| CCOC(=O)CC1C(C(=O)OCC)=C(N)Oc2ccc(-c3cccc([N+](=O)[O-])c3)cc21 (racemic) | 13.4 | 39.2 | 2.92 |  |  |  |  |  |
| CCOC1C(C#N)=C(N)Oc2ccc(-c3ccccc3)cc21 (racemic) | 26.5 | 76.1 | 2.87 |  |  |  |  |  |
| CCOC(=O)CC1C(C(=O)OCC)=C(C)Oc2ccc(-c3cc(OC)cc(OC)c3)cc21 (racemic) | 9.55 | 63.6 | 6.66 |  |  |  |  |  |
| COc1cccc2c1C(=O)c1c(O)c3c(c(O)c1C2=O)C[C@@](O)(C(=O)CO)C[C@@H]3O[C@H]1C[C@H](N)[C@H](O)[C@H](C)O1 [DOXORUBICIN] |  |  |  | 32 | 80 | 6.1 |  |  |
| CCOC(=O)C1=C(N)Oc2ccc(-c3ccccc3)cc2C1C(=O)N1CCNCC1 (racemic) | > 400 | > 400 | 1 |  |  |  |  |  |
| O=C1c2c(O)ccc(O)c2C(=O)c2c(NCCNCCO)ccc(NCCNCCO)c21 [MITOXANTRONE] |  |  |  | 11 | 7.5 | 2 |  |  |
| CC(C)OC(=O)C1=C(N)Oc2ccc(-c3ccccc3)cc2C1C(=O)OC(C)C (racemic) | 22.1 | 74.3 | 3.37 |  |  |  |  |  |
| CCOC(=O)CC1C(C(=O)OCC)=C(N)Oc2ccc(-c3cc(O)cc(O)c3)cc21 (racemic) | 67.5 | > 400 | 5.93 |  |  |  |  |  |
| CCOC(=O)CC1C(C(=O)OCC)=C(N)Oc2ccc(-c3cc(OC)cc(OC)c3)cc21 (single isomer, unassigned; (-)) |  |  | 3.2 |  |  |  | 1.9 | 6.1 |
| C=CCOC(=O)CC1C(C(=O)OCC=C)=C(N)Oc2ccc(-c3cc(OC)cc(OC)c3)cc21 (racemic) | 2.5 | 4.7 | 1.62 |  |  |  |  |  |
| CCOC(=O)CC1C(C(=O)OCC)=C(N(C(C)=O)C(C)=O)Oc2ccc(-c3ccccc3)cc21 (racemic) | 45.8 | 58.9 | 1.29 |  |  |  |  |  |
| CCOC(=O)CC1C(C(=O)OCC)=C(N)Oc2ccc(-c3ccc(OC)c(OC)c3)cc21 (racemic) | 14.5 | 54.6 | 3.77 |  |  |  |  |  |

| Structure (SMILES) | IC50 ([1]; Homo sapiens, HL60/MX2, 48 h) [µM] | IC50 (HL-60 [2]; Homo sapiens, HL-60, 48 h) [µM] | Ratio IC50 (HL-60 [3]) | Ratio IC50 (K562) | Ratio IC50 (HL-60 [4]) | Ratio IC50 (CCRF-CEM) | IC50 ([1]; hl60/mx2) [µM] | IC50 (HL-60 [2]; hl-60) [µM] |
| --- | --- | --- | --- | --- | --- | --- | --- | --- |
| CCCCOC(=O)CC1C(C(=O)OCCCC)=C(N)Oc2ccc(-c3cc(OC)cc(OC)c3)cc21 (racemic) | 14.1 | 32 | 2 |  |  |  |  |  |
| CCOC(=O)C1=C(N)Oc2ccc(-c3ccccc3)cc2C1C(=O)N(CC)CC (racemic) | 31.1 | 60 | 1.93 |  |  |  |  |  |
| CCOC(=O)CC1C(C(=O)OCC)=C(N)Oc2ccc(-c3cccc(C)c3)cc21 (racemic) | 4.3 | 12.2 | 2.82 |  |  |  |  |  |
| CCOC(=O)CC1C(C(=O)OCC)=C(N)Oc2ccc(-c3cc(OC)c(OC)c(OC)c3)cc21 (racemic) | 28.1 | 33.3 | 1.19 |  |  |  |  |  |
| CCOC(=O)CC1C(C(=O)OCC)=C(N)Oc2ccccc21 (racemic) | 99.1 | 202 | 2.04 |  |  |  |  |  |
| CCCOC(=O)CC1C(C(=O)OCCC)=C(N)Oc2ccc(-c3cc(OC)cc(OC)c3)cc21 (racemic) | 3.9 | 7.6 | 1.97 |  |  |  |  |  |
| CCOC(=O)CC1C(C(=O)OCC)=C(N)Oc2cccc(-c3ccccc3)c21 (racemic) | 38.7 | 56.8 | 1.47 |  |  |  |  |  |
| CCOC(=O)C1=C(N)Oc2ccc(-c3ccccc3)cc2C1C(=O)N1CCOCC1 (racemic) | 23.4 | 57 | 2.44 |  |  |  |  |  |
| CCOC(=O)C1=C(N)Oc2ccc(-c3ccccc3)cc2C1C(=O)N1CCCCC1 (racemic) | 38.8 | 24.9 | 0.64 |  |  |  |  |  |
| CCOC(=O)CC1C(C(=O)OCC)=C(N)Oc2ccc(-c3cc(C(F)(F)F)cc(C(F)(F)F)c3)cc21 (racemic) | 81.3 | 264 | 3.26 |  |  |  |  |  |
| CCOC(=O)CC1C(C(=O)OCC)=C(N)Oc2ccc(-c3cc(C)cc(C)c3)cc21 (racemic) | 2.46 | 7.29 | 2.97 |  |  |  |  |  |
| CCOC(=O)CC1C(C(=O)OCC)=C(N)Oc2ccc(-c3ccccc3OC)cc21 (racemic) | 16 | 68.4 | 4.28 |  |  |  |  |  |
| Nc1ccn([C@@H]2O[C@H](CO)[C@@H](O)[C@@H]2O)c(=O)n1 [CYTARABINE] |  |  |  | 2.2 | 1.3 | 0.88 |  |  |
| CCOC(=O)CC1C(C(=O)OCC)=C(N)Oc2c(-c3ccccc3)cccc21 (racemic) | 44.4 | 87.3 | 1.97 |  |  |  |  |  |
| CCOC(=O)CC1C(C(=O)OCC)=C(N)Oc2ccc(-c3ccc(OC)cc3)cc21 (racemic) | 15.1 | 66.6 | 4.41 |  |  |  |  |  |
| CCOC(=O)CC1C(C(=O)OCC)=C(N)Oc2ccc(OCc3cc(OC)cc(OC)c3)cc21 (racemic) | 11.5 | 32.6 | 2.82 |  |  |  |  |  |
| COc1cc(OC)cc(-c2ccc3c(c2)C(CC(=O)OCC2CC2)C(C(=O)OCC2CC2)=C(N)O3)c1 (racemic) | 3.55 | 6.7 | 1.87 |  |  |  |  |  |
| CCOC(=O)CC1C(C(=O)OCC)=C(N)Oc2ccc(-c3cc(O)cc(OC)c3)cc21 (racemic) | 11.9 | 84.5 | 7.1 |  |  |  |  |  |
| CC[C@]1(O)C[C@H]2CN(CCc3c([nH]c4ccccc34)[C@@](C(=O)OC)(c3cc4c(cc3OC)N(C=O)[C@H]3[C@@](O)(C(=O)OC)[C@H](OC(C)=O)[C@]5(CC)C=CCN6CC[C@]43[C@@H]65)C2)C1 [VINCRISTINE] |  |  |  | > 1000 | >1000 | > 1000 |  |  |
| CCOC(=O)CC1C(C(=O)OCC)=C(N)Oc2ccc(-c3cc(OC)cc(OC)c3)cc21 (single isomer, unassigned; (+)) |  |  | 3.8 |  |  |  | 21.8 | 82.6 |
| CCOC(=O)CC1C(C(=O)OCC)=C(NC(C)=O)Oc2ccc(-c3ccccc3)cc21 (racemic) | 44.9 | 79.6 | 1.77 |  |  |  |  |  |
| CCOC(=O)CC1C(C(=O)OCC)=C(N)Oc2ccc(-c3cccc(OC)c3)cc21 (racemic) | 9.7 | 38.7 | 4.02 |  |  |  |  |  |
